# Measurements pooled from the literature.
# Protocols differ between the studies behind these lines.
# Cell line: BEAS-2B
# Effect on: cell growth or viability
# Method: MTT
Compound,conditions,IC50
CC(=O)c1c(O)c2ccccc2oc1=O,48 h,28.9 µM
Cc1cc(C)n(Cn2ccnc2)n1,24 h,339 µM
OC1CCN(c2ccc(/C=N/NC(=S)Nc3cccc(Cl)c3Cl)cc2)CC1,24 h,16.9 µM
COc1cccc2c1C(=O)c1c(O)c3c(c(O)c1C2=O)C[C@@](O)(C(=O)CO)C[C@@H]3O[C@H]1C[C@H](N)[C@H](O)[C@H](C)O1,24 h,> 100 µM
Cc1cc(C)n(Cn2cnc3ccccc32)n1,24 h,739 µM
C/C(=N\C(=S)/N=C(\C)c1c(O)c2ccccc2oc1=O)c1c(O)c2ccccc2oc1=O,48 h,9.01 µM
OC1CCN(c2ccc(/C=N/NC(=S)NCc3ccccc3)cc2)CC1,24 h,12.6 µM
C/C(=N\NC(=O)/N=C(\C)c1c(O)c2ccccc2oc1=O)c1c(O)c2ccccc2oc1=O,48 h,50.3 µM
OC1CCN(c2ccc(/C=N/NC(=S)NC3CCCCC3)cc2)CC1,24 h,14.5 µM
Cc1cc(Cn2ccnc2)nn1C,24 h,> 800 µM
C[C@H]1[C@H](C)CC[C@]2(C(=O)O)CC[C@]3(C)C(=CC[C@@H]4[C@@]5(C)CC[C@H](O)C(C)(C)[C@@H]5CC[C@]43C)[C@H]12,24 h,16 µM
OC1CCN(c2ccc(/C=N/NC(=S)NCCc3ccccc3)cc2)CC1,24 h,15 µM
C/C(=N\C(=O)/N=C(\C)c1c(O)c2ccccc2oc1=O)c1c(O)c2ccccc2oc1=O,48 h,21.9 µM
CCOC(=O)c1cc(C)n(Cn2cnc3ccccc32)n1,24 h,422 µM
